# Compound activity deposited in PubChem by several laboratories.
# Shown are actives, neighbours in structure and some others; about 2.3% of the full set was active somewhere.
# TRPC6 activator: mouse TRPC6 channel activators, primary screen, cell-based, HEK293, membrane potential dye. B-score at 10 µM. 310,000 compounds, 0.13% hits. HEK293-TRPC6 membrane potential dye fluorescence; hits give high values. AID 2550, 2010;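 active = B-score of the integrated fluorescence ratio above library mean plus 3 SD, and starting fluorescence ratio within library mean plus 5 SD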;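 also: higher score means more depolarization so channel activation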
# TRPC4 potent: positive allosteric modulators of TRPC4, primary screen, cell-based, mouse TRPC4beta, HEK293 mu-opioid, Fluo-4 calcium; B-score at 10 µM; DAMGO EC20, Fluo-4 Ca2+ flux; hits give high values; Short transient receptor potential channel 4 (Mus musculus), Q9QUQ5; 310,000 compounds, 0.42% hits;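 active = B-score of calcium response area above 5 SD of library B-scores, with initial fluorescence ratio within 5 SD of library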;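 also: B-score of integrated fluorescence ratio over time as area under calcium response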
# Target sequence (Q9QUQ5 whole entry, looked up): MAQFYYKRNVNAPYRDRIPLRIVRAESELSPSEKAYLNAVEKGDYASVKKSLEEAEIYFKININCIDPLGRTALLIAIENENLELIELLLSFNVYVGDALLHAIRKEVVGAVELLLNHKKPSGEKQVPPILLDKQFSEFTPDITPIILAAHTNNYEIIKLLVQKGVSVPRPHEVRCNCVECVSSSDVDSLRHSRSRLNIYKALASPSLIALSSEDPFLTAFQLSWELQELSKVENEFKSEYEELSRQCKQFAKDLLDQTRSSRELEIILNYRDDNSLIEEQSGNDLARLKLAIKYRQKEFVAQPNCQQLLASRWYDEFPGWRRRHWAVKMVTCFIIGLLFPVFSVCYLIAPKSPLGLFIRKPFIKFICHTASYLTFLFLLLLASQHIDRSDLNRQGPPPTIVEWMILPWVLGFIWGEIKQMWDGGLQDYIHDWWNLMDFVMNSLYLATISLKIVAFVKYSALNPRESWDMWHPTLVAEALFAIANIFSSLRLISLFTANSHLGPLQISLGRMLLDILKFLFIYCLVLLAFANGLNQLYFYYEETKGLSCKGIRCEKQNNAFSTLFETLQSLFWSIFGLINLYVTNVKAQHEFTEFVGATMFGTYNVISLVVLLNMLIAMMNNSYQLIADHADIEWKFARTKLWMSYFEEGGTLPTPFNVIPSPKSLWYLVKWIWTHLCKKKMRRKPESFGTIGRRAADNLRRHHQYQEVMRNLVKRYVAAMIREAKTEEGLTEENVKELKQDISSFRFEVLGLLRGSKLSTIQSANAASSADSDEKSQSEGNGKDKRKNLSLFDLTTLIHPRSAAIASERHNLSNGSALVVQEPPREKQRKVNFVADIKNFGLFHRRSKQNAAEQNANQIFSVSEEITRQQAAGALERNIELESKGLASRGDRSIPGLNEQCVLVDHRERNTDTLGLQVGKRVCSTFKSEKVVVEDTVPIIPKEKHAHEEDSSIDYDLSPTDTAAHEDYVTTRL
# TRPC4 agonist: activators of mouse TRPC4 channel, primary screen, Fluo4 calcium, HEK293 TRPC4beta/mu-opioid cells | AID 2237, 2010 | Short transient receptor potential channel 4 (Mus musculus), Q9QUQ5 | Fluo4 calcium fluorescence; hits give high values | 310,000 compounds, 0.49% hits | B-score at 10 µM;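 active = B-score above 5 SD of library B-scores, and initial fluorescence ratio not above library mean plus 5 SD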;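 also: positive B-score marks a calcium rise read as TRPC4 activation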
#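 System: HEK293 cells stably co-expressing mouse TRPC4beta and mu-opioid receptor; Schedule: Fluo4 dye loading 45 min at room temperature, 110 s recording; Detection: Fluo4 fluorescence, kinetic; Evaluation: B-scored integrated calcium fluorescence ratio; Controls: buffer (low) and maximal DAMGO (high).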
# TRPC6 inhibitor: mouse TRPC6 channel inhibitors, primary screen, cell-based, HEK293, membrane potential dye. Short transient receptor potential channel 6 (Mus musculus), Q61143. ACh-evoked depolarization; hits give low values. B-score at 10 µM. 310,000 compounds, 1.1% hits;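 active = B-score under library mean minus 3 SD, initial fluorescence not abnormally high, positive integrated signal ratio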;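 also: B-score derived from integrated fluorescence ratio over the kinetic read; more negative B-score means stronger inhibition of depolarization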
# TRPC4 inh: inhibitors of mouse TRPC4 channel, primary screen, Fluo4 calcium, HEK293 TRPC4beta/mu-opioid cells; AID 2247, 2010; DAMGO-evoked Fluo4 calcium flux; hits give low values; 300,000 compounds, 0.39% hits; B-score at 10 µM;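 active = B-score over 3 SD under the library average, no early fluorescence shift, positive overall ratio signal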
#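 Material: HEK293 cells with stable TRPC4beta plus mu-opioid receptor expression; probe or stimulus: DAMGO in two steps, submaximal then maximal; technique: Fluo4 calcium fluorescence by kinetic imaging, 5 s 1 Hz baseline; measure: integrated fluorescence ratio relative to baseline, converted to per-well B score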
# Yeast superoxide: reduction of superoxide in aged yeast, primary screen, HTS; S. cerevisiae aged cells, superoxide DHE fluorescence; hits give low values; superoxide response (% of plate mean), % at 10 µM; 330,000 compounds, 0.18% hits; AID 2690, 2010;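 active = superoxide response under a set limit, about three screen SD below normal, cut at about 65% in these data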;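 also: yeast aged for seven days with compound at 30 °C before DHE staining; 100% = average MFI of all compound-treated wells on the plate with controls excluded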
# * hit, by the source's call; i = inactive; . = no result given.
SMILES,TRPC6 activator,TRPC4 potent,TRPC4 agonist,TRPC6 inhibitor,TRPC4 inh,Yeast superoxide
COc1ccc(C2NC(C(=O)O)Cc3c2[nH]c2ccccc32)cc1CN1CCN(c2ccc(F)cc2)CC1 (centres undefined),i,i,i,i,-6*,105
COc1cc(/C=C2\C(=N)N3N=C(S(C)(=O)=O)SC3=NC2=O)ccc1OC(=O)c1cccs1,i,i,i,i,-7*,134
O=C(c1cc2c(s1)-c1ccccc1S(=O)(=O)C2)N1CCN(Cc2ccccc2)CC1,i,10*,i,i,i,103
CC(Cc1ccccn1)NC(=O)c1ccc(OC2CCN(CCc3ccccc3)CC2)cc1 (centres undefined),i,i,i,i,i,.
O=C(CN1CCCCCC1)Nc1ccc(F)c(F)c1,i,i,i,i,i,100
CN(C)CCCOC(=O)c1ccc(Cl)cc1Cl,i,27*,i,i,i,99
COc1cc(OC)cc(C(=O)NCCNC(=O)c2ccccn2)c1,i,i,i,i,i,95
CCN(CC)CCn1c(=O)n(-c2ccc(Cl)cc2)c(=O)c2c3c(sc21)CN(C)CC3,i,i,i,i,i,94
CC(C)C(NC(=O)c1ccc(C(C)(C)C)cc1)C(=O)NCC(c1ccccc1)N(C)C (centres undefined),i,i,i,i,-7*,102
COc1cccc(CN2CCN(C3CCN(c4ccccc4F)CC3)CC2CCO)c1 (centres undefined),i,i,i,i,-5*,103
CC(=O)N1CCN(c2ccccc2NC(=O)c2cccs2)CC1,i,i,i,i,-6*,95
O=C(c1ccc2c(c1)OCO2)C1CCCN(Cc2cccn2-c2cccnc2)C1 (centres undefined),i,i,i,i,-6*,105
Cc1c(Cl)cccc1NC(=S)NCC(c1cccnc1)N(C)C (centres undefined),i,i,85*,i,i,100
CC(C)Cc1ccc(C(C)C(N)=NCCc2ccccc2)cc1 (centres undefined),i,10*,i,i,i,101
CN(C1=C(N2CCCCC2)C(=O)c2ccccc2C1=O)c1ccccc1,i,i,i,-7.2*,i,116
C#CCOCCOCCOCCNc1nc(N2CCN(C(=O)[C@H](CCCCN)n3cc(C(N)CO)nn3)CC2)nc(N2CCN(C(=O)[C@H](CCCCN)n3cc(C(N)COC(=O)C(F)(F)F)nn3)CC2)n1 (some centres undefined),i,i,i,i,i,96
COc1cccc(NC(=O)C(OC(=O)/C=C/c2ccc3c(c2)OCO3)c2ccccc2)c1 (centres undefined),i,i,i,i,i,98
CN1C=CC=C/C1=C1\SC(=S)N(c2ccccc2)C1=O,i,i,i,i,i,105
Fc1ccccc1COc1ccc(Br)cc1CNCC1CCCO1 (centres undefined),i,i,i,i,-6*,108
O=C(NCCN1CCCC1)c1ccc2c(=O)n(CCc3ccccc3)c(=O)[nH]c2c1,i,12*,i,i,i,110
O=C(Nc1ccccc1)C1=C[C@H](C2CCCCC2)C[C@H](OCc2ccc(CO)cc2)O1,i,19*,i,i,i,.
COc1ccc(C)cc1Nc1n[n+](-c2ccccc2)c(-c2ccc(OC)c(OC)c2OC)s1,i,i,i,i,i,96
CCOC(=O)c1ccc(NC(=S)N2CCN(Cc3ccccc3)CC2)cc1,i,i,i,i,i,96
CCCOc1ccccc1NS(=O)(=O)c1ccc2[nH]c(=O)[nH]c2c1,i,i,i,i,i,95
COc1ccc2sc(N(CCN(C)C)C(=O)c3cc(Cl)sc3Cl)nc2c1,i,i,i,i,i,107
SMILES,TRPC6 activator,TRPC4 potent,TRPC4 agonist,TRPC6 inhibitor,TRPC4 inh,Yeast superoxide
CCn1c(CN2CCN(Cc3ccc(C)cc3)C(CCO)C2)nc2ccccc21 (centres undefined),i,i,172*,i,i,111
CC(C)Cn1c(CN2CCN(C)C(CCO)C2)nc2ccccc21 (centres undefined),i,19*,i,i,i,110
COc1ccc2cc(C(c3nnnn3C(C)(C)C)N3CCSCC3)c(=O)[nH]c2c1 (centres undefined),i,i,i,i,i,103
c1ccc2c(N3CCCCC3)nc(N3CCCC3)nc2c1,i,i,i,i,i,106
CCN(Cc1ccccc1)c1ccc(/C=N/N=C(N)N)cc1,i,i,145*,i,i,93
CCN1CCN(S(=O)(=O)c2c(C)[nH]c(C)c2C(=O)N2CCCCC2)CC1,i,i,i,i,i,93
COCCn1c(SCc2nc3ccccc3c(=O)[nH]2)nc2ccccc2c1=O,i,i,i,i,i,109
CCOc1cc(CN2CCN(C(=O)c3cccc4ccccc34)CC2)ccc1OC,i,i,i,i,i,88
CCOC(=O)c1sc(Nc2nc3c(OC)cccc3s2)cc1C,i,i,i,i,i,109
O=C(c1csc2c1CCCC2)n1cccn1,i,i,i,i,i,60*
O/N=C/c1ccccc1Oc1ccc(Cl)cc1,i,i,i,i,-6*,97
O=C(Nc1cccc(Cl)c1)N1CCN(C/C=C/c2ccccc2)CC1,i,26*,i,i,i,107
CCOc1ccccc1NC(=O)Cn1c(=O)sc2ccccc21,i,i,i,i,i,113
Nc1ccnn1Cc1cccnc1,i,i,i,i,i,103
Cc1cccc(-c2csc(N)c2C(=O)OC(C)C)c1,i,i,i,i,-6*,104
COc1ccc(/C=C/CN2CCCC(C(=O)c3ccc(OC)c(F)c3)C2)cc1 (centres undefined),i,i,131*,i,i,86
CCc1ccc2nc(N=C(N)N)nc(C)c2c1,i,i,i,i,-8*,105
CCOC(=O)c1c(C)[nH]c(C)c1S(=O)(=O)NCCCN1CCOCC1,i,i,i,i,i,97
CCN1CCN(Cc2nc3c(c(=O)[nH]c(=O)n3C)n2Cc2ccccc2Cl)CC1,i,28*,i,i,i,119
CCc1ccc(N2CCN(C(=O)c3ccc(OC)c(OC)c3)CC2)cc1,i,i,i,i,i,86
COCCN(C(=O)COC(=O)CCOc1cccc(C)c1)c1c(N)n(Cc2ccccc2)c(=O)[nH]c1=O,i,i,i,i,i,90
COc1ccc(CCN2CCCC(CN(C)C(=O)c3ccoc3)C2)cc1 (centres undefined),i,19*,i,i,i,106
